Test results taken from paper PMC4469273 (Current pharmaceutical biotechnology, 2014).

Assays:
[1] = test system: HUVEC invasion by S. aureus ATCC 29213 (MSSA); assay: Invasion assay: HUVEC infected with Alexa Fluor 488-labeled MSSA, flow cytometry; type: cell-based, human; settings: for Internalized bacteria (% vehicle control ± SEM), RSM structural analog: N = 5
[2] = test system: HUVEC invasion by MRSA252 NRS71; assay: Invasion assay with hospital MRSA strain; type: cell-based, human; settings: 10 μmol/L, 18-20 h pretreatment
Procedure, shortened: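 HUVEC pretreated 18-20 h with test compound or vehicle. MRSA252 NRS71 labeled through protein A with rabbit anti-mouse IgG Alexa Fluor 488 (final 8 μg/ml, RT, 20 min), washed, set to 3×10^8 CFU/ml. Infection at MOI 1440 (1 h, 37°C, 5% CO2), then lysostaphin (20 μg/ml)/gentamicin (50 μg/ml) for 45 min. Cells scraped and fixed in 1% BSA/0.74% formaldehyde; MFI from 1500 FSC/SSC-gated cells, as % control.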

[3] = test system: HUVEC invasion by NRS123; assay: Invasion assay with community-acquired MRSA strain; type: cell-based, human; settings: 10 μmol/L, 18-20 h pretreatment
Procedure, shortened: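 Attachment Factor-coated dishes seeded with HUVEC, pretreated 18-20 h with test compound or matched vehicle. Stocks were 5 mmol/L in DMSO or PEG, diluted to 1 mmol/L in solvent, then into EndoGRO-LS. Unlabeled saline-washed NRS123 at MOI 1440 (1 h, 37°C). Extracellular bacteria killed with 20 μg/ml lysostaphin/50 μg/ml gentamicin (45 min). Cells lysed with 1% saponin/PBS (20 min); dilutions plated on TSA (16 h), CFU/ml counted.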

[4] = test system: actin stress fibers in HUVEC; assay: Actin stress fiber disassembly, immunofluorescence; type: cell-based, human; settings: 10 μmol/L, 18-20 h, infected 1 h
Procedure, shortened: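 HUVEC (3 × 10^5/ml, Attachment Factor-coated glass-bottom dishes) pretreated 18-20 h with PEG vehicle or test compound. Infected with S. aureus (MOI 1200, 1 h, 5% CO2, 37°C), PBS-washed, fixed in 4% paraformaldehyde (30 min), then permeabilized/blocked in 0.1% Triton/1% BSA. Stained with Alexa Fluor 488 phalloidin (1:40), imaged by confocal (40X water immersion). Scored as % cells lacking stress fibers, 100-200 cells/treatment from random fields; χ2 test.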

[5] = test system: vinculin-containing adhesion complexes in HUVEC; assay: Vinculin-containing adhesion complexes, immunofluorescence; type: cell-based, human; settings: 10 μmol/L, 18-20 h; vehicle control 64%
Procedure, shortened: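 HUVEC at 3 × 10^4 on Attachment Factor-coated glass-bottom dishes, treated 18-20 h with DMSO vehicle or test compound. Fixed, then permeabilized/blocked (0.1% Triton/1% BSA). Stained with anti-vinculin (1:25), then rabbit anti-mouse Alexa Fluor 488 (1:250). Confocal imaging at 63X water immersion; Z-stack maximum projections. Percentage of cells with adhesion complexes from 100-200 cells/treatment in random fields; χ2 test.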

[6] = test system: β1 integrin subunit; assay: β1 integrin surface expression, flow cytometry; type: cell-based, human; settings: 10 μmol/L, 18-20 h, vs vehicle control
Procedure, shortened: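 Following 18-20 h pretreatment (DMSO vehicle or test compound), integrin recycling stopped at 4°C for 15 min. Cells scraped and washed in FACS buffer, stained with PE-conjugated anti-β1 (30 min, on ice), then fixed in FACS buffer with 4% paraformaldehyde. PE MFI measured on 600 FSC-A/SSC-A-gated cells; expressed as percent control; Mann-Whitney Rank Sum test.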

[7] = test system: HUVEC adhesion to human fibronectin; assay: Fibronectin adhesion assay; type: cell-based; settings: 10 μmol/L, 18-20 h; vehicle control 24±4%
Procedure, shortened: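 Compound or DMSO vehicle applied to HUVEC for 18-20 h (invasion-assay plating). Wells coated with human fibronectin (20 μg/ml, 2 h, 37°C) and blocked with 2% BSA (30 min, RT). Scraped cells counted by flow cytometry for input, re-plated 2 h at 37°C/5% CO2. After PBS washes, adherent cells trypsinized, fixed, counted; normalized to input. Two pooled experiments, n=8/treatment.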

[8] = test system: HUVEC; assay: Cytotoxicity assay; type: cell-based, human; settings: 10 μmol/L; for Mean fluorescence intensity (×10^4± SEM), Compound: PI fluorescence, N = 3
Procedure, shortened: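 HUVEC plated and compound-treated as for invasion: 1×10^5 cells/ml in 35 mm dishes or 1×10^4 cells/ml in 96-well plates, Attachment Factor-coated. Cells scraped and washed in FACS buffer (2% BSA/0.1% sodium azide/PBS). Brief incubation with propidium iodide at 0.5 mg/ml, then fluorescence read at once on Accuri C6 flow cytometer; MFI reported.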

[9] = test system: MSSA (ATCC 29213); assay: Bactericidal activity assay, MSSA; type: cell-based, Staphylococcus aureus; settings: 10 μmol/L; for CFU/ml (×10^10± SEM), Compound: 1 h, 1.2 × 10^8 CFU/ml incubated, N = 3
Procedure, shortened: (§1)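 Washed S. aureus (overnight TSB at 225 rpm, 37°C; subcultured; saline-washed), 1.2 × 10^8 CFU/ml, incubated with test compound or vehicle control in EndoGRO-LS medium (1 h, 5% CO2, 37°C). Serial dilutions plated on tryptic soy agar (18-20 h, 37°C); colonies counted and CFU/ml calculated.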

[10] = test system: MRSA252 NRS71; assay: Bactericidal activity assay, MRSA252 NRS71; type: cell-based, Staphylococcus aureus; settings: 10 μmol/L
Procedure, shortened: as §1

[11] = test system: NRS123; assay: Bactericidal activity assay, NRS123; type: cell-based, Staphylococcus aureus
Procedure, shortened: as §1

[12] = test system: HUVEC infected with Staphylococcus aureus; assay: Transmission electron microscopy of infected HUVEC; type: cell-based, human; settings: 10 μmol/L, 18-20 h pretreatment, infected 2 h
Procedure, shortened: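 Coverslip HUVEC (3 × 10^5/ml) pretreated 18-20 h with PEG vehicle or test compound, infected with S. aureus (MOI 30, 2 h, 37°C). Lysostaphin/gentamicin removal (45 min), then 24 h in antibiotic medium. Fixed in 2.5% glutaraldehyde/2.0% paraformaldehyde/2 mmol/L Ca/1 mmol/L Mg; post-fixed in 1% OsO4/1.5% ferrocyanide in 0.1 mol/L cacodylate. Ethanol/propylene oxide dehydration, resin embedding. Ultrathin sections stained with uranyl acetate/lead citrate, imaged at 120 kV.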

[13] = test system: endothelial cell invasion by S. aureus; settings: cited from earlier work
[14] = test system: S. aureus pneumonia; settings: cited from earlier work

| SMILES | Mean fluorescence intensity (×10^4± SEM), Compound [8] | CFU/ml (×10^10± SEM), Compound [9] [CFU/ml ×10^10] | Internalized bacteria (% vehicle control ± SEM), RSM structural analog ([1]; 10 μmol/L) | also measured |
| --- | --- | --- | --- | --- |
| COc1ccc(C2CC(c3ccccc3)=NN2c2ccc(S(N)(=O)=O)cc2)cc1 (stereo not shown) [ML 141, 4-[3-(4-methoxyphenyl)-5-phenyl-3,4-dihydropyrazol-2-yl]benzenesulfonamide] | 2.1 ± 0.3 ×10^4 | 1.8 ± 0.6 | – | Mean fluorescence intensity in washout samples (reversibility) ([1]; 10 μmol/L 1 h pretreatment, media replaced with vehicle 40 min prior to invasion): returned to baseline; Mean fluorescence intensity compared to vehicle control ([1]; 10 μmol/L, 18-20 h pretreatment, 1 h infection): lower; Invasion by MRSA252 NRS71 [2]: inhibited invasion; Invasion by NRS123 [3]: inhibited invasion; Actin stress fibers in infected cells [4]: remained intact; HUVEC with vinculin-containing adhesion complexes [5]: 37%; Expression of β1 [6]: No difference; HUVEC adhesion to fibronectin [7]: 14±2%; Cytotoxicity in HUVEC ([8]; incubated 1 h): Cytotoxicity was not detected; Bactericidal activity against MSSA [9]: Bactericidal activity was not detected; Bactericidal activity against MRSA252 NRS71 [10]: Bactericidal activity was not detected; CFU/ml recovered, MRSA252 NRS71 ([10]; 1 h, 1.2 × 10^8 CFU/ml incubated): 1.9 × 10^10 ±0.2 CFU/ml; Bactericidal activity against NRS123 ([11]; 10 μmol/L): Bactericidal activity was not detected; CFU/ml recovered, NRS123 ([11]; 1.2 × 10^8 CFU/ml incubated, vehicle control 4.5 × 10^10 ±0.6): 5.6 × 10^10 ±1.5 CFU/ml; Organelles 24 h post-invasion (ultrastructure) [12]: remained intact; Filopodia at the host cell membrane in response to bacteria ([12]; 24 h post-invasion): not detected |
| NS(=O)(=O)c1ccc(N2N=C(c3ccccc3)CC2c2ccc3c(c2)OCO3)cc1 (stereo not shown) [RSM 05] | 3.9 ± 0.2 ×10^4 | 1.6 ± 0.3 | 38 ± 3 % ^†† | – |
| COc1ccc(C2=NN(c3ccc(S(N)(=O)=O)cc3)C(c3ccc4c(c3)OCO4)C2)cc1 (stereo not shown) [RSM 06] | 2.8 ± 0.1 ×10^4 | 1.0 ± 0.3 | 23 ± 1 % ^††† | – |
| COc1ccc(C2=NN(c3ccc(S(N)(=O)=O)cc3)C(c3ccccc3)C2)cc1 (stereo not shown) [RSM 07] | 2.5 ± 0.4 ×10^4 | 2.8 ± 0.3 | 34 ± 2 % ^†† | – |
| COc1ccc(C2CC(c3ccccc3)=NN2c2ccc(S(N)(=O)=O)cc2)cc1OC (stereo not shown) [RSM 15] | 4.0 ± 0.4 ×10^4 | 2.0 ± 0.2 | 45 ± 1 % ^††† | – |
| COc1ccc(C2=NN(c3ccc(S(N)(=O)=O)cc3)C(c3ccc(OC)c(OC)c3)C2)cc1 (stereo not shown) [RSM 16] | 1.4 ± 0.2 ×10^4 | 1.8 ± 0.4 | 63 ± 4 % ^††† | – |
| COc1ccc(C2C(C)C(c3ccccc3)=NN2c2ccc(S(N)(=O)=O)cc2)cc1 (stereo not shown) [RSM 19] | 2.6 ± 0.01 ×10^4 | – | 61 ± 2 % ^†† | – |
| COCCOc1ccc(C2=NN(c3ccc(S(N)(=O)=O)cc3)C(c3ccc(Cl)cc3)C2)cc1 (stereo not shown) [RSM 20] | 2.1 ± 0.2 ×10^4 | 2.1 ± 0.4 | 61 ± 4 % ^†† | – |
| COc1ccc(C2C3Cc4ccccc4C3=NN2c2ccc(S(N)(=O)=O)cc2)cc1 (stereo not shown) [RSM 21] | 2.8 ± 0.09 ×10^4 | 3.0 ± 0.2 | 79 ± 3 % ^† | – |
| CCC(C)(C)C(=O)O[C@H]1C[C@@H](C)C=C2C=C[C@H](C)[C@H](CC[C@@H]3C[C@@H](O)CC(=O)O3)[C@H]21 [simvastatin] | – | – | – | Endothelial cell invasion by S. aureus [13]: decreased; Survival in a murine model of pneumonia [14]: improved survival |
